Broadly, the EC50 is the midpoint of the concentration-response curve.

The values that follow come from article PMC2721324 (Bioorganic & medicinal chemistry letters, 2009).

The target of assay [1] is T1, human P2Y4 receptor (Homo sapiens, UniProt P51582). The conditions noted are these: cited from earlier work; for EC50: read-out: Reference comp. (X = OCH2) EC50, native riboside, NE = no effect at 10 μM.
In assay [2] the target is T2, human P2Y2 receptor (Homo sapiens, UniProt P41231). Conditions: cited from earlier work; for EC50: read-out: Reference comp. (X = OCH2) EC50, native riboside, NE = no effect at 10 μM.
T2 sequence (P41231 whole entry): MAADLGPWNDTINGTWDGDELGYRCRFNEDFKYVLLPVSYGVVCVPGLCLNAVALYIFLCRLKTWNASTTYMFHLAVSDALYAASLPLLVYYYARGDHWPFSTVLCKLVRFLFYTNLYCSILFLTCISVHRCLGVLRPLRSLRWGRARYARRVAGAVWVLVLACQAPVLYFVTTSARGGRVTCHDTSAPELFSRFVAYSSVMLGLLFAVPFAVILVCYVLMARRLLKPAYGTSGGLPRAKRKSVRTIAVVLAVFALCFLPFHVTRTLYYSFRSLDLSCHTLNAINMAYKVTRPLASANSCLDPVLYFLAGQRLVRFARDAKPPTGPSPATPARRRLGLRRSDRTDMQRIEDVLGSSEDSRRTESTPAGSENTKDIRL
The target in assay [3] is T3, human P2Y6 receptor (Homo sapiens, UniProt Q15077). The conditions noted are these: read-out: Reference comp. (X = OCH2) EC50, native riboside, NE = no effect at 10 μM; cited from earlier work.
T3 sequence (Q15077 whole entry): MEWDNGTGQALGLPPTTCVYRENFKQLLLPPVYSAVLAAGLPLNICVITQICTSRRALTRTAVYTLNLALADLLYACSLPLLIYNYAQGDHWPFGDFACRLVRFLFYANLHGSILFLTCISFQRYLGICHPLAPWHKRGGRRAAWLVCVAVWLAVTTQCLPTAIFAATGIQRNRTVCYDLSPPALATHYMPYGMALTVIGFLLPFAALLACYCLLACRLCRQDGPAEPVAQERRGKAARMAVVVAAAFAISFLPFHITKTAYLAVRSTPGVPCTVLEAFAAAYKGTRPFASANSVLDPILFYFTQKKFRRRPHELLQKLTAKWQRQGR
Assay [4] concerns the target T1, human P2Y4 receptor. Type of assay: cell-based. The conditions noted are these: stimulation of PLC, NE = no effect at 10 μM. In a few lines: (§1)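 Recombinant human P2Y4 or P2Y6 receptor, Gq-coupled, was stably expressed in 1321N1 human astrocytoma cells, which lack a native nucleotide response. Phospholipase C activation was measured over concentration–effect curves for each test compound. EC50 is the concentration giving 50% of the maximal effect, reported as mean ± standard error.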

The target in assay [5] is T3, human P2Y6 receptor. Type of assay: cell-based. In a few lines: as §1
Assay [6] has as its target T2, human P2Y2 receptor. The class given is cell-based. The conditions noted are these: for agonist character (full or partial agonist): relative to UTP. In a few lines: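 PLC activation via Gq in 1321N1 human astrocytoma cells stably expressing recombinant human P2Y2 receptor. The parent cells lack a native nucleotide response. Concentration–effect curves were generated for each test compound, and the maximal response was expressed as a percentage of the UTP effect (UTP = 100%) to classify full or partial agonism.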

Read-outs that look alike come from different tables or passages of the source. Where only a bound is given, the exact number is not on record here.

T1 sequence (P51582 whole entry): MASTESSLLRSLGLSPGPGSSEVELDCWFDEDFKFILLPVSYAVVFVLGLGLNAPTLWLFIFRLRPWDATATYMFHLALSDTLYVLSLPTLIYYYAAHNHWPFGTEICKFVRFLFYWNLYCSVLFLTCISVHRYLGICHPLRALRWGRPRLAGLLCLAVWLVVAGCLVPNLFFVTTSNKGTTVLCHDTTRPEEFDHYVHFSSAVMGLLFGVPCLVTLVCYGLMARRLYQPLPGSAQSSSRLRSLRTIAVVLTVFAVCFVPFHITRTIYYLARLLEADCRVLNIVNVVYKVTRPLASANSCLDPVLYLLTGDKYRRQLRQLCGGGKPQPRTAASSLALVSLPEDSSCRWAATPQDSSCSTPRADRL

With `O=c1ccn([C@@H]2O[C@H](COP(=O)(O)OP(=O)(O)OP(=O)(O)O)[C@@H](O)[C@H]2O)c(=O)[nH]1` [UTP], the EC50 at human P2Y4 receptor [1] was 0.073 ± 0.02 µM; at human P2Y2 receptor [2], 0.049 ± 0.012 µM; at human P2Y6 receptor [3], above 10 µM.
For `O=c1ccn([C@@H]2O[C@H](COP(=O)(O)OP(=O)(O)O)[C@@H](O)[C@H]2O)c(=O)[nH]1` [UDP], the EC50 was above 10 µM on human P2Y4 receptor [1], above 10 µM at human P2Y2 receptor [2] and 0.046 ± 0.02 µM on human P2Y6 receptor [3].
Turning to `O=c1ccn([C@@H]2O[C@H](COP(=O)(O)OP(=O)(O)C[C@H]3O[C@@H](n4ccc(=O)[nH]c4=O)[C@H](O)[C@@H]3O)[C@@H](O)[C@H]2O)c(=O)[nH]1` [Compound 5, di-(uridine- phosphonate)], the EC50 at human P2Y4 receptor [4] was above 10 µM; on human P2Y6 receptor [5] (stimulation of PLC, mean ± standard error, NE = no effect at 10 μM), above 10 µM.
For `Nc1ncnc2c1ncn2[C@@H]1O[C@H](COP(=O)(O)OP(=O)(O)OP(=O)(O)O)[C@@H](O)[C@H]1O` [ATP], on human P2Y4 receptor [1] (native riboside), the “Reference comp. (X = OCH2) activity” value is “Antagonist[12]”. The EC50 at human P2Y2 receptor [2] was 0.085 ± 0.012 µM.
For `O=c1ccn([C@@H]2O[C@H](COP(=O)(O)OP(=O)(O)OC[C@H]3O[C@@H](n4ccc(=O)[nH]c4=O)[C@H](O)[C@@H]3O)[C@@H](O)[C@H]2O)c(=O)[nH]1` [Up2U], the EC50 on human P2Y4 receptor [1] was above 10 µM; on human P2Y2 receptor [2], above 10 µM; on human P2Y6 receptor [3], 1.26 ± 0.17 µM.
For `O=c1ccn([C@@H]2O[C@H](CP(=O)(O)OP(=O)(O)O)[C@@H](O)[C@H]2O)c(=O)[nH]1` [Compound 4, uridine 5′-phospho-phosphonate], the EC50 on human P2Y4 receptor [4] was above 10 µM. Also, the “maximal effect relative to that of UTP” value at human P2Y2 receptor [6] (effect of UTP = 100%) is at most 50%. Further, the “agonist character (full or partial agonist)” value (shortened to “agonist character”) at human P2Y2 receptor [6] is “partial ag”. Besides, on human P2Y6 receptor [5], the “agonist character” value is given as “full agonist” and the “potency less than UDP” value is “approximately 40 fold”.
For the compound `O=c1ccn([C@@H]2O[C@H](COP(=O)(O)O)[C@@H](O)[C@H]2O)c(=O)[nH]1` [UMP], the EC50 at human P2Y4 receptor [1], on human P2Y2 receptor [2] and at human P2Y6 receptor [3] was above 10 µM in each case. In addition, the “Reference comp. (X = OCH2) EC50” value on human P2Y2 receptor [2] (native riboside, NE = no effect at 10 μM) is “no effect”.
Take `O=c1ccn([C@@H]2O[C@H](CCP(=O)(O)O)[C@@H](O)[C@H]2O)c(=O)[nH]1` [Compound 7, uridine 5 ′-methylene-phosphonate]: the EC50 result at human P2Y4 receptor [4] (listed as 5′-methylphosphonate equivalent of UMP) was “inactive”. Further, on human P2Y2 receptor [6], the “agonist character” value was “partial ag”.
For the compound `O=c1ccn([C@@H]2O[C@H](/C=C/P(=O)(O)OP(=O)(O)OP(=O)(O)O)[C@@H](O)[C@H]2O)c(=O)[nH]1` [Compound 3, uridine 5′-(diphospho)-vinylphosphonate], at human P2Y2 receptor [6] (range over compounds 1, 2 and 3), the “reduction of potency relative to ATP or UTP” value is 16–176 fold. Moreover, the “agonist character” value at human P2Y2 receptor [6] is on record as “Full agonist activity”.
